Residues, ends and D or L forms follow the SMILES beside them.
What was measured:
[1] = molecular target: T1, HCMV A143T/A144T protease mutant (Human cytomegalovirus, UniProt P16753, A143T/A144T); assay: Esterase activity toward p-nitrophenol; format: biochemical; conditions: for hydrolysis by HCMV protease (in words): up to 10 min at 30 °C
T1 sequence (P16753 1-256 A143T/A144T limits assumed): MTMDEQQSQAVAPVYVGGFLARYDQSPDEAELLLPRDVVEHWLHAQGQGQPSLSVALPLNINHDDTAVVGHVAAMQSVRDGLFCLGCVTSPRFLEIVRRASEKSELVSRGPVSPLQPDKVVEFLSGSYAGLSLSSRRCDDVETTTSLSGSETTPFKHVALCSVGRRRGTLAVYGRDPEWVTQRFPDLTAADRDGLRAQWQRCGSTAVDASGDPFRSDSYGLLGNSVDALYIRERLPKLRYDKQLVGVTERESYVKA
In short: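 Catalytic-domain His-tagged A143T/A144T mutant, expressed in E. coli BL21(DE3) and Ni-NTA purified, 10 μg/mL, preincubated 3 min in 100 mM phosphate pH 7.4 with 0.5 M Na2SO4 and 10% glycerol. Boc-Xaa-ONp (50 μM) then added at 30 °C for up to 10 min. p-Nitrophenol release read at 405 nm every 30 s. Boc-Ala-ONp kinetics run in 50 mM Tris pH 7.4.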

[2] = Solubility of the model ester; format: physicochemical
HCMV protease = conditions: substrate hydrolysis, literature data; cited from earlier work
[3] = substrate hydrolysis, 10 μg/mL protease, 50 mM Tris buffer (pH 7.4)

C[C@H](NC(=O)OC(C)(C)C)C(=O)Oc1ccc([N+](=O)[O-])cc1 [Boc-L-Ala-ONp]
specific activity relative to Boc-L-Gly-ONp and Boc-L-Phe-ONp (higher) ([1]; 50 μM ester, 10 μg/mL protease): ~5 fold
specific activity ([1]; 50 μM ester, 10 μg/mL protease, 30 °C): 190 nmol/min/mg protein
affinity relative to N-Ac-Tbg-Tbg-Asn(NMe2)-Ala-AMC (less) ([1]; comparison of Km values): about 10 fold
turnover rate (kcat) relative to the peptide compound (faster) ([1]; comparison of kcat values): 10 fold
Km [1, 3]: 163 µM
kcat [1, 3]: 0.397 s^–1
solubility (in words) [2]: low solubility

CC(C)(C)OC(=O)N[C@@H](CCC(N)=O)C(=O)Oc1ccc([N+](=O)[O-])cc1 [Boc-L-Gln-ONp]
hydrolysis by HCMV protease (in words) ([1]; 50 μM ester, 10 μg/mL protease): not hydrolyzed

CC(C)(C)OC(=O)NCC(=O)NCC(=O)Oc1ccc([N+](=O)[O-])cc1 [Boc-L-Gly-L-Gly-ONp] (HELM PEPTIDE1{[CC(C)(C)OC(=O)[*:2]].G.G.[O=[N+]([O-])c1ccc(O[*:1])cc1]}$$$$V2.0)
hydrolysis by HCMV protease (in words) ([1]; 50 μM ester, 10 μg/mL protease): slower than that of Boc-L-Gly-ONp

CCC(C)C(NC(=O)OC(C)(C)C)C(=O)Oc1ccc([N+](=O)[O-])cc1 [Boc-L-Ile-ONp]
hydrolysis by HCMV protease (in words) ([1]; 50 μM ester, 10 μg/mL protease): not hydrolyzed

CC(C)CC(NC(=O)OC(C)(C)C)C(=O)Oc1ccc([N+](=O)[O-])cc1 [Boc-L-Leu-ONp]
hydrolysis by HCMV protease (in words) ([1]; 50 μM ester, 10 μg/mL protease): not hydrolyzed

CC(C)[C@H](NC(=O)OC(C)(C)C)C(=O)Oc1ccc([N+](=O)[O-])cc1 [Boc-L-Val-ONp]
hydrolysis by HCMV protease (in words) ([1]; 50 μM ester, 10 μg/mL protease): not hydrolyzed

N-Ac-Tbg-Tbg-Asn(NMe2)-Ala-AMC
Km (HCMV protease): 13.2 µM
kcat (HCMV protease): 0.035 ^b s^–1

— PMC3616455 (Molecular Pharmaceutics, 2013)
